We go through 27 molecules from ChEMBL document CHEMBL4190404, “Synthesis and characterization of amino acid substituted sunitinib analogues for the treatment of AML” (Bioorg Med Chem Lett, 2018).

For data set [1], the system named is Receptor-type tyrosine-protein kinase FLT3 (Homo sapiens), P36888 [UNDEFINED MUTATION]. Put plainly: Inhibition of FLT3 ITD mutant (unknown origin) using TAMRA-Src- tide as substrate at 1.25 uM after 1 hr by fluorescence polarization assay relative to control. In a few lines:
(§1)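 FLT3-ITD kinase inhibition by fluorescence polarization IMAP assay; each compound tested at 12.5 and 1.25 μM; percent inhibition, average of two parallel measurements.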
Background: Polarisation of emitted light reports the rotation of a fluorescent probe.

The test system is the same in data set [2]. Put plainly: Inhibition of FLT3 ITD mutant (unknown origin) using TAMRA-Src- tide as substrate at 12.5 uM after 1 hr by fluorescence polarization assay relative to control. In outline:
as §1

A further data set relates to MV4-11. Put plainly: Antiproliferative activity against human MV4-11 cells after 72 hrs by Celltiter-Glo luminescent cell viability assay. The class given is functional, cell-based. The settings on record: MV4-11, 72 h. In outline:
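MV4-11 leukaemia cells, 72 h proliferation assay, luminescence read-out; IC50 determined from concentration–response.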
A general note: In ATP-based viability assays light output follows the ATP content of the culture.

The conditions of data set [3]: buffer, pH 10.5.
Data set [4] can be described thus: Aqueous solubility in pH 5.5 phosphate buffer at 120 uM after 24 hrs by HPLC method. It counts as physicochemical. The settings on record: phosphate buffer, pH 5.5.
Data set [5] in a line: Lipophilicity, chromatographic hydrophobicity index of the compound at pH 5.5 by HPLC method. The class given is physicochemical. The settings on record: buffer. In outline:
(§2)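 RP-HPLC with buffer/acetonitrile gradient elution; CHI profile at starting pH 10.5, 7.4, 5.5 and 1.2; values given as average of the compound group.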

Data set [6] can be described thus: Lipophilicity, chromatographic hydrophobicity index of the compound at pH 7.4 by HPLC method. The settings on record: buffer. The class given is physicochemical. In outline: as §2
A short description of data set [7]: Lipophilicity, chromatographic hydrophobicity index of the compound at pH 1.2 by HPLC method. It counts as physicochemical. The settings on record: buffer. In outline: as §2
Data set [8] in a line: Aqueous solubility in pH 7.4 phosphate buffer at 120 uM after 24 hrs by HPLC method. The class given is physicochemical.

Values after ≈ are worked out from the molar mass of the structure shown.

Receptor-type tyrosine-protein kinase FLT3 (Homo sapiens), P36888 [UNDEFINED MUTATION], sequence (P36888 whole entry, looked up, change not shown): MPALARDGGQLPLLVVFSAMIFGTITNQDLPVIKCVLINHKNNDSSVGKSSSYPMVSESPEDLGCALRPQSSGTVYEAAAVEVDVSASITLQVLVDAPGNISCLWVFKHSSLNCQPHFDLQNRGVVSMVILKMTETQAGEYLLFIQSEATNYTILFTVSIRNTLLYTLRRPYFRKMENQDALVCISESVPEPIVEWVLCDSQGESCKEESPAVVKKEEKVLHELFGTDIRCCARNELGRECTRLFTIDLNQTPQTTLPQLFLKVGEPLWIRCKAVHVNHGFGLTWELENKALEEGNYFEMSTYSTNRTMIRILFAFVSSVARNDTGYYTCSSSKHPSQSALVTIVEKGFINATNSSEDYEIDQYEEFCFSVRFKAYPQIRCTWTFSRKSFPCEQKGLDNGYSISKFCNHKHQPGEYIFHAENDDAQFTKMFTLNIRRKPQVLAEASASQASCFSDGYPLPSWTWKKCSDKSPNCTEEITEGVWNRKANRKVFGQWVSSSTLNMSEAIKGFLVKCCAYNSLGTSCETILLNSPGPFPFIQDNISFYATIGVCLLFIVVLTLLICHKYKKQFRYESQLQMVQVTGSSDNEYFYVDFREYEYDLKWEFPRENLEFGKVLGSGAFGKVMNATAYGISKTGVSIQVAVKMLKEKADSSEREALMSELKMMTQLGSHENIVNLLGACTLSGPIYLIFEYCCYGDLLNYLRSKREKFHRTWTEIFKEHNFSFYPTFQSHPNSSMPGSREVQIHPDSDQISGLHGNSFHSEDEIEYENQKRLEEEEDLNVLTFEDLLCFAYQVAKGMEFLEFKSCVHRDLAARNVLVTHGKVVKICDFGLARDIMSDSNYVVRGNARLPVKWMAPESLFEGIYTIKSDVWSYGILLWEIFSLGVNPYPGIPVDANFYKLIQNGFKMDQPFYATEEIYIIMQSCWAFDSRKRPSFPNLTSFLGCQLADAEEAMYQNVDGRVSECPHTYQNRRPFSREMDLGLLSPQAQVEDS

With `CCOC(=O)c1c(C)[nH]c(/C=C2\C(=O)Nc3ccc(C(=O)N[C@H](Cc4ccccc4)C(=O)OC)cc32)c1C`, the inhibition (in general, the share of the control response that was lost under treatment) in [1] is 61.3%; in data set [2] it was 92.2%. Also, the midpoint of inhibition in the data set with MV4-11, the IC50, lay at 1.3 µM.

With `COC(=O)CC[C@H](NC(=O)c1c(C)[nH]c(/C=C2\C(=O)Nc3ccc(C(=O)N[C@H](Cc4ccccc4)C(=O)OC)cc32)c1C)C(=O)OC`, the inhibition in [1] was found to be 35.3%; in data set [2], 88.4%. Besides, in the data set on MV4-11, the IC50 (usually the concentration at which inhibition is half-maximal) turned out to be 3.2 µM.

As for `COC(=O)[C@H](Cc1ccccc1)NC(=O)c1ccc2c(c1)/C(=C/c1[nH]c(C)c(C(=O)N[C@H](Cc3ccccc3)C(=O)OC)c1C)C(=O)N2`, the inhibition was 35.4% in [1] and 67.7% in [2]. The same molecule showed a concentration for half-maximal inhibition (IC50) in the data set on MV4-11 of 3.3 µM.

In the case of `COC(=O)[C@H](Cc1ccccc1)NC(=O)c1ccc2c(c1)/C(=C/c1[nH]c(C)c(C(=O)N[C@H](Cc3ccccc3)C(=O)O)c1C)C(=O)N2`, the inhibition in data set [1] was 89.6%; in [2] it was greater than 100%. In the data set with MV4-11, this molecule yielded a half-maximal inhibitory concentration (IC50) of 18.1 µM.

Consider `Cc1[nH]c(/C=C2\C(=O)Nc3ccc(C(=O)N[C@@H](Cc4ccccc4)C(=O)O)cc32)c(C)c1C(=O)O`, for which the CHI came to 24 in [3], 41 in [5], 32 in [6] and 63 in data set [7]. Moreover, the solubility (usually how much of the substance goes into solution per volume) at 24 h, 120 µM is less than 5 µM in [4] and no less than 120 µM in data set [8]. The values for the inhibition in [1] and in [2] were 97.4% and greater than 100%, respectively.

Regarding `COC(=O)[C@@H](Cc1ccccc1)NC(=O)c1ccc2c(c1)/C(=C/c1[nH]c(C)c(C(=O)N[C@H](Cc3ccccc3)C(=O)O)c1C)C(=O)N2`, the inhibition was 28.9% in data set [1] and greater than 100% in data set [2]. Besides, inhibition with MV4-11 was half-maximal at 19.7 µM (IC50).

As to `COC(=O)CC[C@@H](NC(=O)c1ccc2c(c1)/C(=C/c1[nH]c(C)c(C(=O)N[C@H](Cc3ccccc3)C(=O)OC)c1C)C(=O)N2)C(=O)OC`, the inhibition stood at 12.1% in [1] and 32.8% in data set [2]. The IC50 with MV4-11 stood at 10.3 µM.

`COC(=O)CC[C@H](NC(=O)c1c(C)[nH]c(/C=C2\C(=O)Nc3ccc(C(=O)O)cc32)c1C)C(=O)OC`: the CHI turned out to be 35 in data set [3], 45 in data set [5], 38 in data set [6] and 58 in [7]. The solubility at 24 h, 120 µM in [4] is 30 µM (≈ 14.5 µg/mL); in [8] it was no less than 120 µM. Also, the inhibition in data set [1] is 97.4%; in data set [2], greater than 100%.

Take `COC(=O)CC[C@@H](NC(=O)c1c(C)[nH]c(/C=C2\C(=O)Nc3ccc(C(=O)N[C@@H](Cc4ccccc4)C(=O)OC)cc32)c1C)C(=O)OC`: the figures for the inhibition in [1] and in [2] were 53.5% and 94.8%, respectively. Besides, the IC50 with MV4-11 was found to be 25.4 µM.

For the molecule `COC(=O)[C@H](Cc1ccccc1)NC(=O)c1c(C)[nH]c(/C=C2\C(=O)Nc3ccc(C(=O)N[C@@H](Cc4ccccc4)C(=O)O)cc32)c1C`, the CHI in [3] was 58; in data set [5] it was 60; in data set [6] it was 60; in [7], 81. Also, the values for the solubility at 24 h, 120 µM in [4] and in [8] were 20 µM (≈ 12.7 µg/mL) and 50 µM (≈ 31.7 µg/mL), respectively. Besides, the figures for the inhibition in [1] and in data set [2] were 94.8% and greater than 100%, respectively.

As to `COC(=O)c1ccc2c(c1)/C(=C/c1[nH]c(C)c(C(=O)N[C@H](Cc3ccccc3)C(=O)O)c1C)C(=O)N2`, the inhibition in data set [1] is 91%; in [2], greater than 100%. Also, in the data set with MV4-11, half-maximal inhibition (IC50) was put at 3.9 µM.

In the case of `COC(=O)CC[C@@H](NC(=O)c1c(C)[nH]c(/C=C2\C(=O)Nc3ccc(C(=O)OC)cc32)c1C)C(=O)OC`, the inhibition in data set [1] worked out at 88.3%; in [2], 93.5%. Also, the midpoint of inhibition in the data set with MV4-11, the IC50, lay at 1.3 µM.

`Cc1[nH]c(/C=C2\C(=O)Nc3ccc(C(=O)N[C@@H](Cc4ccccc4)C(=O)O)cc32)c(C)c1C(=O)N[C@@H](Cc1ccccc1)C(=O)O`: the CHI in data set [3] is given as 36; in data set [5], 40; in data set [6], 39; in data set [7] it was 70. In addition, the results for the solubility at 24 h, 120 µM in [4] and in [8] were 110 µM (≈ 68.3 µg/mL) and no less than 120 µM, respectively. Also, the inhibition is 98.7% in data set [1] and greater than 100% in data set [2].

As for `COC(=O)CC[C@H](NC(=O)c1ccc2c(c1)/C(=C/c1[nH]c(C)c(C(=O)N[C@@H](CCC(=O)OC)C(=O)OC)c1C)C(=O)N2)C(=O)OC`, the CHI in [3], in [5], in data set [6] and in data set [7] was 65 in each case. For the same molecule, the solubility at 24 h, 120 µM in data set [4] and in data set [8] was less than 5 µM throughout. In addition, the inhibition was found to be 41.9% in data set [1] and 80.5% in data set [2].

Consider `CCN(CC)CCNC(=O)c1c(C)[nH]c(/C=C2\C(=O)Nc3ccc(F)cc32)c1C` [SUNITINIB], for which the solubility at 24 h, 120 µM in [4] and in data set [8] was no less than 120 µM in each case. Moreover, the CHI in data set [5] came out at 55; in data set [6], 57; in data set [7], 51. In addition, the inhibition is 92.3% in [1] and 94.8% in [2]. Further, the concentration for half-maximal inhibition (IC50) with MV4-11 was less than 0.01 µM.

As to `COC(=O)CC[C@H](NC(=O)c1ccc2c(c1)/C(=C/c1[nH]c(C)c(C(=O)O)c1C)C(=O)N2)C(=O)OC`, the CHI turned out to be 34 in data set [3], 54 in data set [5], 42 in [6] and 59 in data set [7]. Besides, the solubility at 24 h, 120 µM in data set [4] was less than 5 µM; in [8] it was 100 µM (≈ 48.3 µg/mL). The inhibition amounted to 58.7% in data set [1] and 28.8% in [2].

Consider `COC(=O)CC[C@@H](NC(=O)c1c(C)[nH]c(/C=C2\C(=O)Nc3ccc(C(=O)N[C@H](Cc4ccccc4)C(=O)OC)cc32)c1C)C(=O)OC`, for which the inhibition worked out at 37.9% in data set [1] and 63.8% in [2]. In addition, in the data set on MV4-11, half-maximal inhibition (IC50) was put at 1.6 µM.

For `COC(=O)CC[C@H](NC(=O)c1c(C)[nH]c(/C=C2\C(=O)Nc3ccc(C(=O)N[C@@H](Cc4ccccc4)C(=O)O)cc32)c1C)C(=O)OC`, the CHI was 47 in [3], 50 in data set [5], 50 in data set [6] and 68 in data set [7]. Moreover, the solubility at 24 h, 120 µM in data set [4] was 60 µM (≈ 37.8 µg/mL); in data set [8], no less than 120 µM. For the same molecule, the inhibition is 98.7% in [1] and greater than 100% in [2].

For `COC(=O)CC[C@@H](NC(=O)c1ccc2c(c1)/C(=C/c1[nH]c(C)c(C(=O)N[C@@H](Cc3ccccc3)C(=O)OC)c1C)C(=O)N2)C(=O)OC`, the figures for the inhibition in [1] and in data set [2] were 8.2% and 49.6%, respectively. This molecule yielded a concentration for half-maximal inhibition (IC50) with MV4-11 of 16.8 µM.

For `CCOC(=O)c1c(C)[nH]c(/C=C2\C(=O)Nc3ccc(C(=O)N[C@@H](CCC(=O)OC)C(=O)OC)cc32)c1C`, the CHI in data set [3], in [5], in data set [6] and in data set [7] was 84 in each case. Also, the solubility at 24 h, 120 µM in data set [4] and in data set [8] was less than 1 µM throughout. Moreover, the results for the inhibition in data set [1] and in data set [2] were 30.2% and 76.7%, respectively.

For `Cc1[nH]c(/C=C2\C(=O)Nc3ccc(C(=O)O)cc32)c(C)c1C(=O)N[C@@H](Cc1ccccc1)C(=O)O`, the CHI turned out to be 24 in data set [3], 35 in [5], 29 in data set [6] and 61 in data set [7]. The solubility at 24 h, 120 µM in data set [4] was 110 µM (≈ 52.1 µg/mL); in [8], no less than 120 µM. Further, the inhibition in data set [1] was 100%; in data set [2], greater than 100%.

Regarding `CCOC(=O)c1c(C)[nH]c(/C=C2\C(=O)Nc3ccc(C(=O)N[C@@H](Cc4ccccc4)C(=O)O)cc32)c1C`, the CHI was determined as 58 in data set [3], 61 in [5], 60 in [6] and 86 in [7]. Moreover, the solubility at 24 h, 120 µM in data set [4] was less than 5 µM; in data set [8], 20 µM (≈ 10 µg/mL). Moreover, the inhibition was 90.9% in data set [1] and greater than 100% in data set [2].

Turning to `COC(=O)c1ccc2c(c1)/C(=C/c1[nH]c(C)c(C(=O)N[C@H](Cc3ccccc3)C(=O)OC)c1C)C(=O)N2`, the inhibition came out at 47% in [1] and 80.6% in [2]. In the data set on MV4-11, this molecule gave a half-maximal inhibitory concentration (IC50) of 0.3 µM.

Take `COC(=O)[C@@H](Cc1ccccc1)NC(=O)c1ccc2c(c1)/C(=C/c1[nH]c(C)c(C(=O)O)c1C)C(=O)N2`: the inhibition came out at 76.7% in data set [1] and 27.5% in data set [2]. In the data set on MV4-11, this molecule displayed an IC50 of 0.6 µM.

Consider `COC(=O)[C@@H](Cc1ccccc1)NC(=O)c1ccc2c(c1)/C(=C/c1[nH]c(C)c(C(=O)N[C@H](Cc3ccccc3)C(=O)OC)c1C)C(=O)N2`, for which the inhibition was 35.4% in [1] and 85.8% in data set [2]. In addition, in the data set on MV4-11, 2.9 µM corresponded to half-maximal inhibition (IC50).

In the case of `COC(=O)CC[C@H](NC(=O)c1ccc2c(c1)/C(=C/c1[nH]c(C)c(C(=O)N[C@H](Cc3ccccc3)C(=O)OC)c1C)C(=O)N2)C(=O)OC`, the inhibition came to 31.5% in [1] and 78% in [2]. In the data set on MV4-11, the IC50 is greater than 30 µM.

`COC(=O)[C@H](Cc1ccccc1)NC(=O)c1c(C)[nH]c(/C=C2\C(=O)Nc3ccc(C(=O)N[C@H](Cc4ccccc4)C(=O)OC)cc32)c1C`: the inhibition in data set [1] is 29%; in data set [2], 70.3%. The molecule further registered a half-inhibitory concentration (IC50) in the data set on MV4-11 of 2.5 µM.
